Screening results (PubChem)
This is one part of a sample in which hits are shown more often than they occur.
Calb FLC – C. albicans growth modulation with fluconazole; C. albicans CaCi-2 (fluconazole-resistant clinical isolate) + fluconazole, Alamar Blue growth, 48 h; 0.57% of 300,000 active; growth inhibition, % (test concentration not listed);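 active means growth inhibition above about 58% in most replicates, limit read from the data, passing the limit was not always enough; inconclusive means exactly half the replicates above a set limit; inactive means most replicates below a set limit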;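 further: all wells also contain fluconazole at 8 µg/ml as a sub-toxic cotreatment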
NALP1 yeast inh – blocks the NALP1 inflammasome reconstituted in yeast; inhibition, % at 10 µM; S. cerevisiae NALP1/ASC/caspase-1 growth, X-gal OD620, 72 h; 0.61% of 280,000 active; in the data active means inhibition mostly above about 24%, no sharp cut-off; inactive means mostly below about 32%
PolyA inhibitor – inhibitors of polyadenylation in S. cerevisiae. S. cerevisiae SKY197-pL101 polyadenylation reporter, beta-gal luminescence; efflux-impaired pdr1/pdr3 knockout yeast; score 100 = 6 SD above DMSO. activity score, % at 12 µM. 0.02% of 300,000 active;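 active means lowest replicate activity score at least 50, where 100 means six control SD above control mean; inconclusive means lowest score under 50 but half or more replicates reach 50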;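 further: yeast exposed to compound for 9 h at 30 °C; higher score means more reporter readthrough which indicates perturbed polyadenylation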
T cruzi inh – blocks replication of Trypanosoma cruzi; 1.4% of 300,000 active; T. cruzi beta-gal in NIH3T3, luminescence, 90 h; inhibition, % (test concentration not listed);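 active means mean inhibition across valid replicates above about 55%, limit read from the data; inconclusive means mean below that limit but half or more replicates reach it; inactive means mean below it, under half of replicates reach it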;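 further: signal also drops with host cell toxicity which is not excluded here; higher percent means less beta-gal luminescence so fewer parasites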
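Assay system: NIH/3T3 fibroblasts plus reporter T. cruzi. Amount: NIH/3T3 cells, 5,000 per well. Buffer or medium: DMEM, 2% fetal bovine serum. Doses: compound pinned at 50 nL/well, DMSO. Schedule: ≥90 h infection period, 3 h prior cell attachment. Signal: luminescent β-galactosidase signal after 60 min lysis. Read-out: parasite load inhibition, %.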
L major viab – Leishmania major promastigote growth inhibition; Leishmania major promastigotes, resazurin fluorescence viability; inhibition, % at 10 µM; 9% of 200,000 active;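 further: promastigotes grown with compound for 44 hours at 28 °C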
NLRP3 yeast inh – blocks the NALP3 inflammasome reconstituted in yeast; Yeast reconstituted NLRP3/ASC/caspase-1, beta-gal luminescence, 24 h; inhibition, % at 10 µM; 0.39% of 330,000 active; AID 2825;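 active means inhibition of 50% or more; inactive means inhibition below 50%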
NALP3 confirm – NALP3 inhibition confirmation in yeast. shares compounds with NLRP3 yeast inh. yeast expressing human NALP3, luminescence. inhibition, % at 10 µM. 81% of 1,300 active; in the data active means inhibition above about 48%
Casp1 ASC ctr – counter-screen for NALP3 inhibitors: yeast caspase-1-ASC | AID 488784 | shares compounds with NLRP3 yeast inh | inhibition, % at 10 µM | yeast expressing Caspase-1-ASC, luminescence counter screen | 66% of 1,000 active
NALP3 yeast rt – yeast NALP3 inhibition, confirmed on retest. shares compounds with NLRP3 yeast inh. yeast expressing human NALP3, luminescence read-out. inhibition, % at 10 µM. 53% of 1,000 active. AID 488794
Hits are given with their value; - = inactive; ? = inconclusive; . = no result given. Unless noted, no stated cut-off is given here; in the data, active means inhibition above about 50%; inactive means the rest.

SMILES	Calb FLC	NALP1 yeast inh	PolyA inhibitor	T cruzi inh	L major viab	NLRP3 yeast inh	NALP3 confirm	Casp1 ASC ctr	NALP3 yeast rt
Cc1ccc(-c2cc(-c3ccc(Cl)cc3)c(C#N)c(N)n2)o1	-	-	-	-	-	-	.	.	.
Cc1cc(C)n(S(=O)(=O)c2ccc(C)c(C)c2C)n1	-	.	-	-	-	-	.	.	.
COc1ccc(N2CCC(CNC(=O)Nc3cccc(OC)c3)C2)cc1 (stereo unspecified)	-	-	-	-	-	-	.	.	.
O=c1oc2ccccc2cc1-c1ccc(O)cc1	-	-	-	-	-	52	-	.	.
S=C(NCc1ccc2c(c1)OCO2)NCc1ccc2c(c1)OCO2	-	-	-	-	-	-	.	.	.
CN(C)c1ncnc2sc(-c3ccccc3)cc12	-	-	-	-	.	65.4	75.4	-	-
CC(C(=O)NCCC1=CCCCC1)c1ccc([N+](=O)[O-])cc1 (stereo unspecified)	-	-	-	-	-	50.8	61.5	-	-
COc1ccc2cc3cc(C(=O)Nc4cc(OC)c(OC)c(OC)c4)oc3nc2c1	-	-	-	-	-	-	.	.	.
Cc1cc(C(=O)COC(=O)C23CC4CC(CC(O)(C4)C2)C3)c(C)n1C	.	.	.	.	.	-	.	.	.
CCN(CC(=O)NCc1cccs1)S(=O)(=O)c1cccc(Br)c1	.	.	.	.	.	-	.	.	.
Cc1ccc(C(=O)NC(=S)NNC(=O)c2ccccc2O)cc1	-	-	-	-	.	53.2	56.0	-	-
COc1ccccc1N1CCN(C(=O)Cn2c(=O)[nH]c3ccsc3c2=O)CC1	-	-	-	-	-	-	.	.	.
CN1CCN(CCOc2ccc(-c3ccccc3)cc2)CC1	-	-	-	-	.	-	.	.	.
O=C(NC(=S)Nc1cnc2ccccc2c1)c1ccccc1	-	-	-	-	-	72.7	63.5	65.1	58.9
CC(C)(CNC(=O)c1ccc(S(=O)(=O)Nc2ccc(Cl)cc2)cc1)N1CCOCC1	.	.	.	.	.	-	.	.	.
Cc1cccc(OCCCSc2nc3ccc(C)cc3[nH]2)c1	-	-	-	-	-	50.5	52.6	53.5	-
O=C(CN1CCC(NC(=O)Cc2ccccc2)CC1)Nc1ccccc1Br	-	-	-	-	-	-	.	.	.
CCc1ccccc1N(C(=O)c1cccs1)C1C=CS(=O)(=O)C1 (stereo unspecified)	-	-	-	-	-	-	.	.	.
Cc1ccc(C(=O)NNC(=S)NC(=O)c2ccc(Cl)cc2Cl)cc1	-	-	-	-	-	51.0	65.7	50.5	-
Clc1ccc(CNC2CCN(Cc3ccccc3)CC2)cc1	-	-	-	-	.	-	.	.	.
CC(Oc1ccc(F)cc1)C(=O)Nc1cc(C(F)(F)F)ccc1-n1cncn1 (stereo unspecified)	-	.	-	-	.	-	64.2	-	-
CCOC(=O)N1CCN(CC(O)COc2ccccc2C(C)(C)C)CC1 (stereo unspecified)	-	-	-	-	-	-	.	.	.
CCN(CC)CCNC(=O)c1cc2cc3ccc(OC)cc3nc2o1	-	-	-	-	.	-	.	.	.
Nc1nc2ccccc2cc1S(=O)(=O)c1ccccc1	-	-	-	-	-	83.3	86.8	.	.
O=C(Nc1nccs1)c1cn(-c2ccccc2)nc1-c1ccncc1	-	-	-	-	-	-	.	.	.
SMILES	Calb FLC	NALP1 yeast inh	PolyA inhibitor	T cruzi inh	L major viab	NLRP3 yeast inh	NALP3 confirm	Casp1 ASC ctr	NALP3 yeast rt
O=C(NC(=S)NNC(=O)c1ccccc1O)c1cccs1	-	-	-	-	.	58.9	77.6	70.2	56.2
CCS(=O)(=O)N1CCC(C(=O)NCc2ccc(OC)cc2)CC1	-	-	-	-	-	-	.	.	.
O=S(=O)(c1cccc(Br)c1)N1CCN(CCc2ccccc2)CC1	-	-	-	-	.	52.9	70.8	51.7	-
CC1CCc2c(C(=O)Nc3ccc(N4CCOCC4)cc3)csc2C1 (stereo unspecified)	-	27.2	-	-	-	68.6	53.2	63.6	52.5
O=C(Nc1nccs1)c1cc2c(s1)-c1ccccc1OC2	-	-	-	-	-	53.8	66.8	-	-
Cc1csc(NC(=O)CSc2nnc(C)s2)n1	-	-	-	-	-	-	.	.	.
O=C(O)CS(=O)CC(=O)Nc1cccc(C(F)(F)F)c1 (stereo unspecified)	-	-	?	-	-	-	.	.	.
Cc1ccc(C)n1-c1ccc(C(=O)NN)s1	-	-	-	-	-	-	.	.	.
Cc1snc(SCc2ccc(Cl)cc2)c1C#N	-	-	-	-	.	52.4	49.4	62.8	-
O=S(=O)(c1ccc(Cl)cc1)c1snnc1-c1ccccc1	-	-	-	60	100	61	72	74	66
Cc1cc(OCc2nc3ccccc3s2)ccc1N	-	-	-	-	.	54.5	-	.	.
CCOc1cccc(CNCCO)c1OCc1ccc(Cl)cc1Cl	-	-	-	-	-	-	.	.	.
COc1ccc(-c2cc(=Nc3ccc(C(=O)O)cc3)c3cc(C)ccc3o2)cc1	-	-	-	-	-	53.0	71.6	56.6	-
O=C(/C=C/c1ccccc1)NCCS(=O)(=O)N1CCN(c2ccccc2)CC1	-	.	-	-	.	-	.	.	.
CN1CCN(c2ccccc2NC(=O)c2cc3c(s2)-c2ccccc2OC3)CC1	-	.	-	-	.	70.7	76.2	81.8	75.5
Cc1ccc(-c2cc3nc(C)cc(C)n3n2)cc1	-	-	-	-	-	-	.	.	.
O=C(O)/C(=C\c1ccc(Cl)c([N+](=O)[O-])c1)c1ccc(S(=O)(=O)N2CCCCC2)s1	-	-	-	-	-	-	.	.	.
COc1cc2oc3ccccc3c(=O)c2cc1OC	-	-	-	-	.	61.9	71.5	55.4	58.6
CCOC(=O)Nc1ccc(S(=O)(=O)NC2CCCCC2)cc1	-	-	-	-	-	57	68	.	.
C=CCNc1nc(Cl)nc(Nc2ccc(OCC)cc2)n1	-	-	-	-	-	52.5	-	-	-
CC(=O)Nc1ccc(S(=O)(=O)NCC2CCC(C(=O)N3CCCCC3)CC2)cc1 (stereo unspecified)	-	-	-	-	.	-	.	.	.
COc1ccc(S(=O)(=O)NCC(=O)N(CC2CCCO2)C(C(=O)NC2CCCC2)C(C)C)cc1 (stereo unspecified)	-	-	-	-	.	-	.	.	.
CCC(C)c1ccccc1N1CC(C(=O)Nc2ccc(N3CCOCC3)cc2)CC1=O (stereo unspecified)	.	.	.	.	.	-	.	.	.
COc1ccccc1NC(=O)CSCc1ccc([N+](=O)[O-])cc1	-	41.2	-	-	-	65.4	60.0	59.0	50.8
Cc1ccc2c(c1)C(CCN)C(=O)N2Cc1ccccc1 (stereo unspecified)	-	-	-	-	-	50.5	68.5	51.9	50.6
O=C(c1ccccc1)n1ccc(-c2cnc(-c3ccccc3)s2)n1	-	-	-	-	-	62	60	-	-
Cc1cc(C)cc(NC(=O)N2CCc3ccccc3C2)c1	-	-	-	-	.	53.2	63.8	-	-
O=Nc1c(-c2c(O)[nH]c3cc(Br)ccc23)[nH]c2ccccc12	-	-	-	-	.	66.7	71.2	55.8	64.2
CCN1CCN(c2cc(C)c3cc(NC(=O)c4ccc(C)c(C)c4)ccc3n2)CC1	-	-	-	-	.	-	.	.	.
